ChEMBL document CHEMBL3232735, “Pyrrolopyrimidine-inhibitors with hydantoin moiety as spacer can explore P4/S4 interaction on plasmin” (Bioorg Med Chem, 2014)

Experiments:
Plasma kallikrein = Plasma kallikrein (Homo sapiens, UniProt P03952); test: Inhibition of human plasma kallikerin using H-D-Phe-Pro-Arg-pNA (S-2302) peptide as substrate assessed as reduction of enzyme hydrolytic activity
Outline: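 Plasma kallikrein activity on synthetic peptide substrate S-2302 at 0.2 mM, with and without inhibitor. Hydrolysis followed as absorbance at 405 nm. IC50 is the inhibitor concentration giving a 50% drop in absorbance compared with the uninhibited control under the same conditions.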

Plasminogen = Plasminogen (Homo sapiens, UniProt P00747); test: Inhibition of human plasmin using H-D-Val-Leu-LyspNA (S-2251) peptide as substrate assessed as reduction of enzyme hydrolytic activity
Chain of Plasminogen (P00747 97-580 limits assumed): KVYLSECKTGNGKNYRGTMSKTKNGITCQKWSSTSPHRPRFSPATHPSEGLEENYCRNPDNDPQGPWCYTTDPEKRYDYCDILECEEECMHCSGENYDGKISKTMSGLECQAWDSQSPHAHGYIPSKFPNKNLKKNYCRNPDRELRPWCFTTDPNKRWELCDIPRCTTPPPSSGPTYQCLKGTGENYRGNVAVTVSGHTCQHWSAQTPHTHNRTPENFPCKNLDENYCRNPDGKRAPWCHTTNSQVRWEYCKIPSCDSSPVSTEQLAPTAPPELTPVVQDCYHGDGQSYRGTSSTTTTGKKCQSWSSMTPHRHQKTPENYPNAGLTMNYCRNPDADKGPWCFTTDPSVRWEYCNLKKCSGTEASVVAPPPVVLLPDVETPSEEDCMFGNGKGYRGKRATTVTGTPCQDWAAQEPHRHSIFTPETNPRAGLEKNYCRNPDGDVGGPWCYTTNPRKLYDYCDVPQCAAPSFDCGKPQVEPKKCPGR
Chain of Plasminogen (P00747 581-810 limits assumed): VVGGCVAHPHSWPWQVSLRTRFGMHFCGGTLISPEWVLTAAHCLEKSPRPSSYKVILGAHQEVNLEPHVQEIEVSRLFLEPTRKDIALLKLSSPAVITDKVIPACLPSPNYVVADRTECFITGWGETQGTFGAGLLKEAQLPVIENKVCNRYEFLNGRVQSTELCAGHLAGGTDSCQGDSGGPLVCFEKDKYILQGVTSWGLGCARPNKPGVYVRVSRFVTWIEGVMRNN
Outline: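 Plasmin activity was measured with 0.3 mM S-2251 as substrate and read as absorbance at 405 nm. IC50 is the inhibitor concentration cutting absorbance by 50% compared with the inhibitor-free control under the same conditions.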

[1] = molecular target: Urokinase-type plasminogen activator (Homo sapiens, UniProt P00749); test: Inhibition of human plasma urokinase using Glu-Gly-Arg-pNA (S-2444) peptide as substrate assessed as reduction of enzyme hydrolytic activity
Outline: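 Urokinase hydrolysis of S-2444 at 0.1 mM, monitored by absorbance at 405 nm. IC50 defined as the inhibitor concentration that lowers absorbance by 50% compared with enzyme run under the same conditions without inhibitor.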

Chain of Plasma kallikrein (P03952 20-390 limits assumed): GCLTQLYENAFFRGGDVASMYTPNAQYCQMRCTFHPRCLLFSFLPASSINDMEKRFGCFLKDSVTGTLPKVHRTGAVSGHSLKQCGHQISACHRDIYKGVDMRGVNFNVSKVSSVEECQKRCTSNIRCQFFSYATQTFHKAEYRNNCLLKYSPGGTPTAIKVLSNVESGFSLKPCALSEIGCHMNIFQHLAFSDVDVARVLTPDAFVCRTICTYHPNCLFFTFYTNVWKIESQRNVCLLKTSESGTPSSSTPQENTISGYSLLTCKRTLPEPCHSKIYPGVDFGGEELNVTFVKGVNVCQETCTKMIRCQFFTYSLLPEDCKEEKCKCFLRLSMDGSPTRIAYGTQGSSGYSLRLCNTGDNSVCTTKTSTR
Chain of Plasma kallikrein (P03952 391-638 limits assumed): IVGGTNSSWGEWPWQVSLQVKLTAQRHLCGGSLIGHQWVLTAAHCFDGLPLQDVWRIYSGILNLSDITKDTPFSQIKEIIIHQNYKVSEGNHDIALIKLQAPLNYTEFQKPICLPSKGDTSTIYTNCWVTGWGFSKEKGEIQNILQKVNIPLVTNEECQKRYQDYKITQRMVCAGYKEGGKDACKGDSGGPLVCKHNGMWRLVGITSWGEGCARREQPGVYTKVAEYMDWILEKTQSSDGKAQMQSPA

| Structure (SMILES) | IC50 (Plasma kallikrein) [µM] | IC50 (Plasminogen) [µM] | IC50 [1] [µM] |
| --- | --- | --- | --- |
| Cn1c(CN2C(=O)CN(c3ccc(OCc4ccncc4)cc3)C2=O)cc2cnc(C(=O)N[C@H](C#N)CCCCN)nc21 | > 1000 | 87 | > 1000 |
| Cn1c(CN2C(=O)CN(c3ccc(F)cc3)C2=O)cc2cnc(C(=O)N[C@H](C#N)CCCCN)nc21 | 740 | 130 | > 1000 |
| Cn1c(CN2C(=O)CN(c3ccc(C(N)=O)cc3)C2=O)cc2cnc(C(=O)N[C@H](C#N)CCCCN)nc21 | > 1000 | 160 | > 1000 |
| Cn1c(CN2C(=O)CN(c3ccc(Oc4ccccc4)c(C(N)=O)c3)C2=O)cc2cnc(C(=O)N[C@H](C#N)CCCCN)nc21 | > 1000 | 510 | > 1000 |
| Cn1c(CN2CC(=O)N(c3ccc(Oc4ccccc4)cc3)CC2=O)cc2cnc(C(=O)N[C@H](C#N)CCCCN)nc21 | > 1000 | 960 | > 1000 |
| CN1CC(=O)N(Cc2cc3cnc(C(=O)N[C@H](C#N)CCCCN)nc3n2C)C1=O | > 1000 | > 1000 | > 1000 |
| Cn1c(CN2C(=O)CN(c3cccc(S(N)(=O)=O)c3)C2=O)cc2cnc(C(=O)N[C@H](C#N)CCCCN)nc21 | > 1000 | 220 | > 1000 |
| Cn1c(CN2C(=O)CN(c3ccc(OCc4ccncc4)c(C(N)=O)c3)C2=O)cc2cnc(C(=O)N[C@H](C#N)CCCCN)nc21 | > 1000 | 170 | > 1000 |
| COc1ccc(Oc2ccc(N3CC(=O)N(Cc4cc5cnc(C(=O)N[C@H](C#N)CCCCN)nc5n4C)C3=O)cc2)cc1 | > 1000 | 64 | > 400 |
| COc1ccc(N2CC(=O)N(Cc3cc4cnc(C(=O)N[C@H](C#N)CCCCN)nc4n3C)C2=O)cc1 | > 1000 | 180 | > 1000 |
| Cn1c(CN2C(=O)CN(c3ccc(Oc4ccccc4)cc3)C2=O)cc2cnc(C(=O)N[C@H](C#N)CCCCN)nc21 | > 1000 | 51 | > 400 |
| CCCc1ccc(N2CC(=O)N(Cc3cc4cnc(C(=O)N[C@H](C#N)CCCCN)nc4n3C)C2=O)cc1 | > 1000 | 330 | > 1000 |
| Cn1c(CN2C(=O)CN(c3ccc(S(N)(=O)=O)cc3)C2=O)cc2cnc(C(=O)N[C@H](C#N)CCCCN)nc21 | > 1000 | 260 | > 400 |
| Cn1c(CN2C(=O)CN(c3ccc(OCC(N)=O)cc3)C2=O)cc2cnc(C(=O)N[C@H](C#N)CCCCN)nc21 | > 1000 | 400 | > 1000 |
| Cn1c(CN2C(=O)CN(c3cccc(C#N)c3)C2=O)cc2cnc(C(=O)N[C@H](C#N)CCCCN)nc21 | > 1000 | 220 | > 1000 |
| Cn1c(CN2C(=O)CN(c3cccc(C(N)=O)c3)C2=O)cc2cnc(C(=O)N[C@H](C#N)CCCCN)nc21 | > 1000 | 100 | > 1000 |
| Cn1c(CN2C(=O)CN(c3ccc(Oc4ccccc4C(N)=O)cc3)C2=O)cc2cnc(C(=O)N[C@H](C#N)CCCCN)nc21 | > 1000 | 99 | > 1000 |
| CC(=O)COc1ccc(N2CC(=O)N(Cc3cc4cnc(C(=O)N[C@H](C#N)CCCCN)nc4n3C)C2=O)cc1 | > 1000 | 250 | > 1000 |
| Cn1c(CN2C(=O)CN(c3ccc(OCC#N)cc3)C2=O)cc2cnc(C(=O)N[C@H](C#N)CCCCN)nc21 | > 1000 | 130 | > 1000 |
| Cn1c(CN2C(=O)CN(c3ccc(C#N)cc3)C2=O)cc2cnc(C(=O)N[C@H](C#N)CCCCN)nc21 | > 1000 | 210 | > 1000 |
| Cn1c(CN2C(=O)CN(c3ccc(Oc4ccc5ncccc5c4)cc3)C2=O)cc2cnc(C(=O)N[C@H](C#N)CCCCN)nc21 | > 1000 | > 250 | > 400 |
